Experimental data reported in ChEMBL document CHEMBL1155196, “N-hydroxybenzimidazole inhibitors of the transcription factor LcrF in Yersinia: novel antivirulence agents” (J Med Chem, 2009).
Activity calls are given as the source filed them. No cut-off for these calls is given here.

Columns and labels:
J774.A1 [1] = experiment: Cytotoxicity against mouse J774A1 cells assessed as LDH release at 50 ug/mL after 18 hrs by colorimetric assay; assay type: cell-based; settings: j774.a1, 18 h
[2] = Inhibition of 6His-tagged Yersinia sp. LcrF binding to biotinylated double-stranded DNA by cell free-based chemiluminescence assay
Summary of the method: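 Biotinylated double-stranded DNA carrying LcrF sites (2 nM) captured on streptavidin plates and incubated with 6His-LcrF (20 nM) plus titrated inhibitor in Hepes/ammonium sulfate/KCl/EDTA buffer with 0.2% polysorbate 20 and 0.5% non-fat milk. After washing, anti-6His then HRP secondary antibody, chemiluminescence read-out. % inhibition against control wells, curve-fitted IC50; mostly mean of two independent experiments.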

J774.A1 [3] = experiment: Inhibition of Yersinia pseudotuberculosis YP3 pIB1 LcrF-mediated cytotoxicity against mouse J774A1 cells assessed as LDH release at 50 ug/mL after 18 hrs by colorimetric assay; assay type: cell-based; settings: Yersinia pseudotuberculosis YPIII
Summary of the method: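 J774A.1 macrophages plated at 2 × 10^4 per well the day before. Y. pseudotuberculosis YPIIIpIB1 grown in 2-YT with 20 mM MgCl2 and 20 mM sodium oxalate, 90 min at 26 °C then 90 min at 37 °C. Infection at MOI 5–10 in DMEM, 2 h at 37 °C, 5% CO2. Gentamicin 50 μg/mL added, then ~18 h. Compound at 50 μg/mL in both culture and wells; vehicle DMSO/0.4% ethanolamine. LDH release measured colorimetrically, expressed as % of wild-type vehicle cytotoxicity.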

[4] = test system: Yersinia pseudotuberculosis; experiment: Antimicrobial activity against Yersinia pseudotuberculosis after 18 to 24 hrs by CLSI microdilution test; assay type: functional
[5] = Inhibition of Salmonella sp. SlyA binding to DNA
Summary of the method: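 Same format as the LcrF ELISA-type assay. Biotinylated double-stranded DNA carrying the binding sequence was captured on streptavidin-coated wells with His-tagged SlyA and titrated inhibitor. Buffer was 20 mM Hepes, 10 mM ammonium sulfate, 30 mM KCl, 1 mM EDTA, 0.2% polysorbate 20 and 0.5% non-fat milk. After washing, bound complex was detected with anti-6His then HRP secondary and chemiluminescence. IC50 came from dose-response fits against control wells.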

Escherichia coli = experiment: Antimicrobial activity against Escherichia coli ATCC 25922 after 18 to 24 hrs by CLSI microdilution test; assay type: functional
Staphylococcus aureus = experiment: Antimicrobial activity against Staphylococcus aureus RN450 after 18 to 24 hrs by CLSI microdilution test; assay type: functional
[6] = target: T1, HTH-type transcriptional regulator ExsA (Pseudomonas aeruginosa (strain ATCC 15692 / PAO1 / 1C / PRS 101 / LMG12228), UniProt P26993); experiment: Inhibition of Pseudomonas aeruginosa ExsA binding to DNA
T1 sequence (P26993 whole entry): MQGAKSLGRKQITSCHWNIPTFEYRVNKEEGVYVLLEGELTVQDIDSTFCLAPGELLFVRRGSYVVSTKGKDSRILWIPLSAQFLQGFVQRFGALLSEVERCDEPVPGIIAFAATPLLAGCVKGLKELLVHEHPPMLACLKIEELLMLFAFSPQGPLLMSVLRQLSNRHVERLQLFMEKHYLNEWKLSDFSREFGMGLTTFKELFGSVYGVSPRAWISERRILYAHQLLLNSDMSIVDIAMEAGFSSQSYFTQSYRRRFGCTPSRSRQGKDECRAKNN
Summary of the method: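 ExsA-DNA binding run like the LcrF plate assay: immobilised biotinylated DNA, His-tagged regulator, titrated inhibitor, washing, anti-6His/HRP chemiluminescent detection, % inhibition against control wells, curve-fitted IC50.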

Nucleic Acid = experiment: Binding affinity to supercoiled Escherichia coli pET-15b DNA after 30 mins by agarose gel electrophoresis assay; assay type: nucleic-acid assay
Summary of the method: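 Nonspecific DNA binding: compounds diluted to 1 mg/mL in DMSO with 0.4% ethanolamine, then added 1:10 (final 100 μg/mL) to 100 ng supercoiled pET-15b plasmid in 20 mM Hepes pH 7.6, 10 mM ammonium sulfate, 30 mM KCl, 1 mM EDTA, 0.2% polysorbate-20; 30 min room temperature; 0.8% agarose gel, ethidium bromide stain; migration shift scored; vehicle control.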

Structure (SMILES)	Activity (J774.A1 [1])	IC50 [2] [µM]	also measured
COc1ccccc1/C=C/C(=O)Nc1ccc(-c2nc3ccc([N+](=O)[O-])cc3n2O)cc1	Non-toxic	20.9	
O=C(/C=C/c1ccc(F)cc1)Nc1ccc(-c2nc3ccc([N+](=O)[O-])cc3n2O)cn1	Non-toxic	7.4	
O=C(/C=C/c1ccc(F)cc1F)Nc1ccc(-c2nc3ccc([N+](=O)[O-])cc3n2O)cc1	Non-toxic	5	
O=C(/C=C/c1ccc(F)cc1)Nc1ccc(-c2nc3ccc(Cl)cc3n2O)cc1	Non-toxic	> 100	
O=C(/C=C/c1ccc(F)c(F)c1)Nc1ccc(-c2nc3ccc([N+](=O)[O-])cc3n2O)cc1	Non-toxic	14.5	Activity (J774.A1 [3]): Active
O=C(/C=C/c1ccccc1)Nc1ccc(-c2nc3ccc([N+](=O)[O-])cc3n2O)cc1	Non-toxic	6.9	
Cc1ccc(/C=C/C(=O)Nc2ccc(-c3nc4ccc([N+](=O)[O-])cc4n3O)cc2)cc1	Non-toxic	0.8	Activity (J774.A1 [3]): inactive
Cc1cc2nc(-c3ccc(NC(=O)/C=C/c4ccc(F)cc4)cc3)n(O)c2cc1[N+](=O)[O-]	Non-toxic	7.6	MIC [4]: > 64 µg/mL; IC50 [5]: > 52 µM; MIC (Escherichia coli): > 64 µg/mL; MIC (Staphylococcus aureus): > 64 µg/mL; Activity (J774.A1 [3]): Active; IC50 [6]: 6.7 µM
O=C(/C=C/c1ccc(F)cc1)Nc1ccc(-c2nc3ccc(C(F)(F)F)cc3n2O)cc1	Non-toxic	59.7	
O=C(/C=C/c1ccc(F)cc1)Nc1ccc(-c2nc3ccc([N+](=O)[O-])cc3n2O)nc1	Non-toxic	10.8	Activity (J774.A1 [3]): inactive
COc1ccc(/C=C/C(=O)Nc2ccc(-c3nc4ccc([N+](=O)[O-])cc4n3O)cc2)cc1	Non-toxic	8	MIC [4]: > 64 µg/mL; IC50 [5]: > 55.2 µM; MIC (Escherichia coli): > 64 µg/mL; MIC (Staphylococcus aureus): > 64 µg/mL; Activity (J774.A1 [3]): Active; IC50 [6]: 5.9 µM
COc1cc(NC(=O)/C=C/c2ccc(F)cc2)ccc1-c1nc2ccc([N+](=O)[O-])cc2n1O	Non-toxic	13.5	
O=C(Nc1ccc(-c2nc3ccc([N+](=O)[O-])cc3n2O)cc1)c1ccc(F)cc1	Non-toxic	17.7	
O=C(/C=C/c1ccc(-c2c[nH]cn2)cc1)Nc1ccc(-c2nc3ccc([N+](=O)[O-])cc3n2O)cc1	Non-toxic	> 44.8	
O=C(NCc1ccc(-c2nc3ccc([N+](=O)[O-])cc3n2O)cc1)c1ccc(F)cc1	Non-toxic	> 58.4	
CN1CCN(CCOc2cc3nc(-c4ccc(NC(=O)/C=C/c5ccc(F)cc5)cc4)n(O)c3cc2[N+](=O)[O-])CC1	Non-toxic		IC50 (Nucleic Acid): 3.1 µM
O=C(/C=C/c1ccc(-n2cnnc2)cc1)Nc1ccc(-c2nc3ccc([N+](=O)[O-])cc3n2O)cc1	Non-toxic	35.7	
CCOc1cc2nc(-c3ccc(NC(=O)/C=C/c4ccc(F)cc4)cc3)n(O)c2cc1[N+](=O)[O-]	Non-toxic	17.1	Activity (J774.A1 [3]): Active
O=C(/C=C/c1ccc(F)cc1)Nc1ccc(-c2nc3cc(F)c([N+](=O)[O-])cc3n2O)cc1	Non-toxic	26.6	
O=C(/C=C/c1ccc(F)cc1)Nc1ccc(-c2nc3ccc([N+](=O)[O-])cc3n2O)cc1F	Non-toxic	20.7	
O=C(Cc1ccc(F)cc1)Nc1ccc(-c2nc3ccc([N+](=O)[O-])cc3n2O)cc1	Non-toxic	> 58.4	
O=C(/C=C/c1ccc(F)cc1)Nc1ccc(-c2nc3ccc(C(=O)O)cc3n2O)cc1	Non-toxic	38.5	

Structure (SMILES)	Activity (J774.A1 [1])	IC50 [2] [µM]	also measured
CN(C)CCN(C)c1cc2nc(-c3ccc(NC(=O)/C=C/c4ccc(F)cc4)cc3)n(O)c2cc1[N+](=O)[O-]	Non-toxic		IC50 (Nucleic Acid): 3.3 µM
CC(=O)c1ccc2nc(-c3ccc(NC(=O)/C=C/c4ccc(F)cc4)cc3)n(O)c2c1	Non-toxic	39.4	
Cc1cc(-c2nc3ccc([N+](=O)[O-])cc3n2O)ccc1NC(=O)/C=C/c1ccc(F)cc1	Non-toxic	25.3	
COc1ccc(/C=C/C(=O)Nc2ccc(-c3nc4ccc([N+](=O)[O-])cc4n3O)cc2)c(OC)c1	Non-toxic	38.5	
O=C(/C=C/c1ccc(F)cc1)Nc1ccc(-c2nc3ccccc3n2O)cc1	Non-toxic	> 100	
N#Cc1ccc2nc(-c3ccc(NC(=O)/C=C/c4ccc(F)cc4)cc3)n(O)c2c1	Non-toxic	8.3	
O=C(/C=C/c1ccc(F)cc1)Nc1ccc(-c2nc3ccc(F)cc3n2O)cc1	Non-toxic	> 100	
O=C(/C=C/c1ccc(F)cc1)Nc1ccc(-c2nc3ccc([N+](=O)[O-])cc3n2O)c(F)c1	Non-toxic	6.5	
CN(C)c1ccc(/C=C/C(=O)Nc2ccc(-c3nc4ccc([N+](=O)[O-])cc4n3O)cc2)cc1	Non-toxic	16.9	
O=C(/C=C/c1ccc(F)cc1)NCc1ccc(-c2nc3ccc([N+](=O)[O-])cc3n2O)cc1	Non-toxic	14	
CC(C)c1ccc(/C=C/C(=O)Nc2ccc(-c3nc4ccc([N+](=O)[O-])cc4n3O)cc2)cc1	Non-toxic	> 50.9	
CN(C)c1cc2nc(-c3ccc(NC(=O)/C=C/c4ccc(F)cc4)cc3)n(O)c2cc1[N+](=O)[O-]	Non-toxic	66	
N#Cc1ccc(/C=C/C(=O)Nc2ccc(-c3nc4ccc([N+](=O)[O-])cc4n3O)cc2)cc1	Non-toxic	16.4	Activity (J774.A1 [3]): Active
O=C(/C=C/c1ccc(F)cc1)Nc1ccc(-c2nc3ccc(-n4ccnc4)cc3n2O)cc1	Non-toxic	37.3	
O=C(/C=C/c1ccc(F)cc1)Nc1ccc(-c2nc3ccncc3n2O)cc1	Non-toxic	> 54.8	
O=C(/C=C/c1ccc(F)cc1)Nc1ccc(-c2nc3ccc([N+](=O)[O-])cc3n2O)cc1	Non-toxic	3.9	MIC [4]: > 64 µg/mL; IC50 [5]: > 53.8 µM; MIC (Escherichia coli): > 64 µg/mL; MIC (Staphylococcus aureus): > 64 µg/mL; Activity (J774.A1 [3]): Active; IC50 [6]: 3.5 µM
O=C(/C=C/c1ccc(F)cc1)Nc1ccc(-c2nc3ccc(-n4cccn4)cc3n2O)cc1	Non-toxic	53.7	
O=C(/C=C/c1ccc(C(F)(F)F)cc1)Nc1ccc(-c2nc3ccc([N+](=O)[O-])cc3n2O)cc1	Non-toxic	6.4	
O=C(CCc1ccc(F)cc1)Nc1ccc(-c2nc3ccc([N+](=O)[O-])cc3n2O)cc1	Non-toxic	> 53.5	
CS(=O)(=O)c1ccc2nc(-c3ccc(NC(=O)/C=C/c4ccc(F)cc4)cc3)n(O)c2c1	Non-toxic	87.4	
O=C(/C=C/c1ccc(O)cc1)Nc1ccc(-c2nc3ccc([N+](=O)[O-])cc3n2O)cc1	Non-toxic	> 57	
